FXIa inh 1536 = human FXIa protease inhibitors, primary screen, biochemical, 1536-well; inhibition, % at 5 µM; purified FXIa, Boc-Glu-Ala-Arg-AMC fluorogenic substrate; AID 798, 2007; actives 0.14% (n = 220,000);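 active = inhibition of at least 40%; inactive = inhibition below 40%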;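 note: fluorescence of freed AMC excited at 355 nm; 0% = enzyme without compound and 100% = no enzyme blank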
Target sequence (P03951 19-387 limits assumed): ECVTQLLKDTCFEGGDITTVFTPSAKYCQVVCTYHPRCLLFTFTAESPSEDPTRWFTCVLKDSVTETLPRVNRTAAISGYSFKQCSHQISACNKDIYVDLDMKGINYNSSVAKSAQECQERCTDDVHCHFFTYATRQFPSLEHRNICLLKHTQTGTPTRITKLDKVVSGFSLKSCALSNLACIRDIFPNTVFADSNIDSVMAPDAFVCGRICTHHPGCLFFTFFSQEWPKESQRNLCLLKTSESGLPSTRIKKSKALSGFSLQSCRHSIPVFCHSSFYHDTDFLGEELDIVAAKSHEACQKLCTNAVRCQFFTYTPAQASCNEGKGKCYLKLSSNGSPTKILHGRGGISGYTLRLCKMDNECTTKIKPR
Target sequence (P03951 388-625 limits assumed): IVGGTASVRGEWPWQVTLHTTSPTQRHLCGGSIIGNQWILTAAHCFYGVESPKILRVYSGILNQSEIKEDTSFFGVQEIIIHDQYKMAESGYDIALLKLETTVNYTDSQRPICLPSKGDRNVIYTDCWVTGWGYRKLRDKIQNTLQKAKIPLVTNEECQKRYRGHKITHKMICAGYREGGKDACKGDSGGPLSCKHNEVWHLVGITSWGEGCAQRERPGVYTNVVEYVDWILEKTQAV
TbHK1 inh = Trypanosoma brucei hexokinase 1 inhibitors, primary screen, biochemical, G6PDH-coupled NADH absorbance, MLSCN library. recombinant TbHK1, G6PDH-coupled NADH A340. actives 0.11% (n = 220,000). inhibition, % at 10 µM. hexokinase 1 [Trypanosoma brucei];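 active = inhibition of 50% or more in the single-dose primary screen; inactive = inhibition below 50%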
FXIIa inh = human FXIIa protease inhibitors, primary screen, biochemical, 1536-well | Coagulation factor XII (Homo sapiens), P00748 | purified FXIIa, Boc-QGR-AMC fluorogenic substrate, 2 h | inhibition, % at 5 µM | actives 0.3% (n = 220,000); in the data active = inhibition above about 40%;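 note: 0% = enzyme with no compound and 100% = blank without enzyme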
Thrombin inh = human alpha-thrombin inhibitors, primary screen, counter-screen for coagulation protease inhibitor project, biochemical, 1536-well, fluorogenic AMC substrate. Boc-VPR-AMC fluorogenic substrate cleavage. inhibition, % at 5 µM. actives 0.26% (n = 220,000);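 active = inhibition at or above 40%; inactive = inhibition below 40%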;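 note: 0% = enzyme with no compound and 100% = wells without enzyme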
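System: Human alpha-thrombin protein | Medium: pH 7.5 Tris (50 mM) with NaCl 150 mM, Tween 20 0.05% | Times: Enzyme reaction carried out at room temperature | Detection: AMC fluorescence, 355/460 nm | Evaluation: Percent inhibition scaled between no-compound controls and no-enzyme blanks | Benchmarks: Enzyme without compound as high, wells lacking enzyme as low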
KLK5 inh = human KLK5 protease inhibitors, primary screen, biochemical, 1536-well | Kallikrein-5 (Homo sapiens), Q9Y337 | recombinant hK5, fluorogenic AMC substrate cleavage | inhibition, % at 5 µM | actives 0.59% (n = 210,000);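 active = inhibition of 40% or more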;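 note: 0% = enzyme controls without compound and 100% = no-enzyme blanks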
G6PDH ctr = Leuconostoc G6PDH inhibition, confirmation, counter-screen for TbHK1 inhibitor project, biochemical, DPI cherry-picked compounds, single concentration; shares compounds with TbHK1 inh; purified G6PDH, NADH absorbance, 1 h; inhibition, % at 10 µM; actives 7% (n = 210);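 active = at least 50% inhibition in the glucose-6-phosphate dehydrogenase coupled counterscreen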
TbHK1 confirm = TbHK1 inhibitor retest, confirmation, biochemical, DPI cherry-picked primary actives | inhibition, % at 10 µM | actives 10% (n = 210) | recombinant TbHK1, G6PDH-coupled NADH A340 absorbance | AID 2560, 2010 | shares compounds with TbHK1 inh;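 active = inhibition of at least 50% in both of the two screening runs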;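 note: 0% and 100% set by the maximum and minimum signal control wells on each plate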
* hit, by the source's call; nt = no result given. Compounds with a hit are over-represented: about 1.1% of the library has one in this group of screens.

SMILES	FXIa inh 1536	TbHK1 inh	FXIIa inh	Thrombin inh	KLK5 inh	G6PDH ctr	TbHK1 confirm
CCOC(=O)c1c(O)c2cc(Cl)ccc2n(CC)c1=O	32	11	50*	34	27	nt	nt
CCOC(=O)Cc1csc(-n2sc3ccccc3c2=O)n1	5	66*	11	-1	8	-22	69*
CN(CCO)C(=O)CCC(=O)Nc1ccc(S(N)(=O)=O)cc1	1	60*	18	1	-10	-1	6
CC(NC(=O)CNC(=O)OCc1ccccc1)C(=O)N1CC(O)CC1C(=O)OCc1ccccc1 (centres undefined)	-1	51*	18	-6	-18	-10	-1
COc1ccc(NC(=O)Cn2c(=O)n(CC3CCCO3)c(=O)c3ccccc32)c(OC)c1 (centres undefined)	-1	2	7	-7	-1	nt	nt
CCC(=O)N1CCN=C1SCc1ccc(Cl)cc1	2	5	16	5	6	nt	nt
CCCCOC(=O)Cn1cnc2ccc(Br)cc2c1=O	0	59*	14	0	-3	-9	3
NC(=S)c1cc2ccc(O)cc2oc1=O	3	85*	16	3	-37	109*	80*
CCC1CCC2(CC1)SCC(=O)N2c1ccccc1 (centres undefined)	59*	-1	30	13	63*	nt	nt
CCn1ncc(Br)c1C(=O)Nc1ccccc1OC	-6	5	8	-3	-2	nt	nt
O=S(=O)(c1ccc(Cl)nc1)N1CCN(c2ncccn2)CC1	3	-3	5	-3	1	nt	nt
NC(Cc1cccc2nsnc12)C(=O)O (centres undefined)	-18	58*	-13	-2	-12	-18	-7
O=C(O)/C=C/C(=O)N1CCN(S(=O)(=O)c2cc(C(F)(F)F)ccc2Cl)CC1	34	6	31	18	53*	nt	nt
O=C(c1ccc2c(c1)OCO2)N(Cc1ccco1)C1(C(=O)NC2CCCCC2)CCCCC1	-10	-1	-2	-3	-4	nt	nt
CCC(=O)N1CCc2cc(S(=O)(=O)CCC(=O)NCCC3=CCCCC3)ccc21	-3	68*	12	-1	15	-10	3
C/C(CCC(C)C)=N\Nc1cc(C)c2ccccc2n1	-5	-6	6	1	-2	nt	nt
O=C1CSC(c2ccccn2)N1c1ccc(Br)cc1 (centres undefined)	2	-1	7	-1	nt	nt	nt
COC(=O)c1cn(NC(=O)Cc2ccccc2Br)c(=O)c2ccccc12	-4	-6	4	-6	-1	nt	nt
CC(=O)C1C(c2ccc(Cl)cc2)c2c(noc2C)CC1(C)O (centres undefined)	1	3	4	-5	1	nt	nt
O=C(O)CC(C(=O)O)N1C(=O)/C(=C/C=C/c2ccco2)SC1=S (centres undefined)	5	-10	4	-9	3	nt	nt
Cc1ccc(CNC(=O)C2CNc3cc(C)ccc3O2)cc1 (centres undefined)	-8	58*	4	-7	1	-7	16
Brc1ccccc1-c1nnc(CSc2nnnn2-c2ccccc2)o1	0	-7	13	-7	-6	nt	nt
CCOC(=O)c1sc(NC(=O)CSc2nc3c(cc2C#N)CCCCC3)c(C#N)c1C	-2	3	-2	-1	0	nt	nt
S=c1[nH]c2ccccc2o1	4	9	10	nt	5	nt	nt
Cc1cc(C(=O)CCl)c(C)n1CCc1ccc(Cl)cc1	2	3	7	-1	nt	nt	nt
SMILES	FXIa inh 1536	TbHK1 inh	FXIIa inh	Thrombin inh	KLK5 inh	G6PDH ctr	TbHK1 confirm
O=C(CN1CCN(Cc2ccccc2)CC1)N1CCCc2c1c(=O)oc1ccc(O)cc21	-11	54*	4	0	-6	8	-26
Cc1nnc(SCc2nnc(-c3ccccc3Br)o2)n1-c1ccccc1	-7	-3	1	41*	-21	nt	nt
COc1cc(OC)cc(C(=O)NC2CCN(CC(=O)Nc3cccc4ccccc34)CC2)c1	13	53*	22	2	-12	-39	-8
CCCCCOC(=O)NCC(O)c1ccccc1 (centres undefined)	2	53*	-7	1	-9	-2	3
CSc1nnc(-c2ccccc2)o1	0	55*	3	2	-7	-4	2
C=CCn1c(CCc2cc(C(C)(C)C)c(O)c(C(C)(C)C)c2)n[nH]c1=S	3	4	14	1	-1	nt	nt
CCCCNC(=O)C(CC)Sc1nc2sc(C(=O)OC)c(C)c2c(=O)n1N (centres undefined)	-4	-15	9	-4	4	nt	nt
CN1CCc2nc3ccc(Cl)cc3c(-c3ccccc3Cl)c2C1	26	-5	23	0	1	nt	nt
CCCOc1ccc(C(CC(=O)O)NC(=O)C23CC4CC(CC(C4)C2)C3)cc1 (centres undefined)	-10	60*	-11	-5	-3	-30	2
CCCN1C(=O)C(NC(C)=O)c2ccccc21 (centres undefined)	3	-1	-2	-9	-16	nt	nt
CSc1nc2n(n1)C(c1cc(Br)ccc1F)C(C(=O)N(C)C)=C(C)N2 (centres undefined)	2	63*	18	1	-7	-6	-7
O=C(COc1ccccc1C(=O)O)Nc1ccc(SC(F)F)cc1	15	0	16	48*	nt	nt	nt
CCCCn1c(NCc2cccs2)nc2ccccc21	1	11	-1	-3	-6	nt	nt
COc1ccc(CC(=O)OC(C)CN2CCCC2)cc1 (centres undefined)	0	56*	22	-2	-14	0	-3
CCCCN1CNC(=S)N(c2ccc(C(=O)OCC)cc2)C1	0	-5	6	-5	-13	nt	nt
CC(/C=N/NC(=O)c1cc(C2CC2)[nH]n1)=C\c1ccccc1	0	2	4	-1	1	nt	nt
CC(=O)c1cc(-c2ccc(F)cc2)n(CCC(=O)Nc2cccc(C)n2)c1C	2	-2	8	0	-1	nt	nt
OC(COCc1ccccc1)CN1CCCC1 (centres undefined)	1	60*	8	-3	-23	-4	-7
O=C(O)Cn1ccc2ccccc21	-1	4	8	-1	0	nt	nt
